Assay results from PubChem BioAssay AID504414 (Broad Institute, 2011).
The whole screen tested about 330,000 compounds, of which about 55 (0.02%) were called active. What follows is part of a selection rich in actives, with near analogues and random picks from the rest. Unmarked numbers belong to inactive results.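 Rule for the calls: active = highest replicate inhibition of at least 40%; inactive = the rest.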

biological target: Golgi-associated PDZ and coiled-coil motif-containing protein (Homo sapiens) (UniProt Q9HD26); assay: CAL PDZ peptide-binding inhibitors, primary screen, biochemical, fluorescence polarization, Cer-tagged CAL PDZ, HTS (AID 504414); details: purified CAL PDZ, TMR-peptide fluorescence polarization, 1 h; at 20 µM; stronger effect = higher value;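 note: plate controls were DMSO neutral control wells for no effect and unlabeled competitor peptide control wells for full effect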
Procedure, shortened: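 Assay system – tagged CAL PDZ protein CerCALP, purified · Timing – 1 h at RT · Compound – single point, 20 µM · Measured by – fluorescence polarization from S- and P-plane intensities, G-factor corrected · Evaluation – inhibition from polarization loss · Probe or stimulus – TMR reporter peptide T*-PRC34 · Buffer or medium – pH 7.4 phosphate-saline buffer, reducing agent, detergent, IgG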

Compared with `CC(NCCc1ccc(S(N)(=O)=O)cc1)C(=O)NCc1ccccc1` (centres undefined), `O=C(CN(CC1CCCO1)C(=O)CNS(=O)(=O)c1ccc(Cl)cc1)NCc1ccccc1` (centres undefined) is lower in inhibition: -0.747% for the first, -2.47% for the second.

Going from `CC(C)NC(=O)Nc1cccc2c1O[C@H](CN(C)S(=O)(=O)c1cccs1)[C@@H](C)CN([C@H](C)CO)C2=O` to `CC(C(=O)N(C)CC(=O)Nc1ccccc1C(F)(F)F)N1C(=O)c2ccccc2C1=O` (centres undefined), the inhibition rises from -1.8% to -0.0605%.

First: CC(C)(C)c1cc(=O)n2c(nc3ccccc32)[nH]1
Second: CCc1c(Nc2ccccc2Cl)nc(N)[nH]c1=O
The inhibition of the first is lower: -2.22% for the first, 0.824% for the second.

Compared with `O=C(Nc1ccc(C2CC2(Cl)Cl)cc1)c1cccc([N+](=O)[O-])c1` (centres undefined), `Cc1ccc(NC(=O)C2CC2c2ccccc2)cc1` (centres undefined) is lower in inhibition: 8.41% for the first, -0.307% for the second.

Compared with `CCOC(=O)C(C)n1cnc2scc(-c3ccc(C)c(C)c3)c2c1=O` (centres undefined), `CCOC(=O)C1Cn2c(nc3c(c2=O)C(C)(CC)Cc2ccccc2-3)S1` (centres undefined) is lower in inhibition: -1.15% for the first, -2.98% for the second.

First: CCOc1cc(CNCCN(C)C)c(Cl)cc1OCC(=O)NCCc1ccccc1
Second: CCOc1cc(C(=O)N(Cc2ccccc2)c2ccc(C)cc2)ccc1OCC(=O)N1CCOCC1
The inhibition of the first is lower: -2.91% for the first, -0.206% for the second.

Going from `CCOC(=O)C1Sc2[nH]c(=O)sc2C(c2ccc(Cl)cc2)C1C(=O)OCC` (centres undefined) to `Cc1ccc(C)c(C(=O)COC(=O)Cn2[nH]c(=O)c3ccccc3c2=O)c1`, the inhibition falls from 0.946% to -1.04%.

Compared with `Cc1cccc(C(=O)OCC(=O)NC(C)C2CC3CCC2C3)c1O` (centres undefined), `Cc1onc(-c2c(F)cccc2Cl)c1C(=O)OCC(=O)N1C(C)CCCC1C` (centres undefined) is lower in inhibition: 1.53% for the first, -0.828% for the second.

Compared with `COc1ccccc1N(CC(=O)NC1CCCC1)C(=O)C1(C)CC(=O)N=C2C=CC(C)=CN21` (centres undefined), `Cc1ccc(N(CC(=O)NC2CCCCC2)C(=O)CCCC(=O)Nc2ccccn2)c(C)c1` is higher in inhibition: -1% for the first, 0.671% for the second.

First: CC(=O)C1=C(C)NC2=C(C(=O)CC(C)(C)C2)C1C (centres undefined)
Second: COC(=O)[C@H]1Cc2cnoc2C[C@]1(C)C(=O)O
The inhibition of the first is higher: -0.554% for the first, -1.94% for the second.

Going from `COCCNC(=O)/C(C#N)=C/c1nc(N(C)C)n(-c2ccc(F)cc2)c1Cl` to `Cc1nc(CN(C)C(=O)CC2C(=O)NCCN2Cc2ccc(F)cc2)cs1` (centres undefined), the inhibition rises from -6.48% to -1.72%.

First: CN(CCc1cn[nH]c1)C(=O)CC1C(=O)NCCN1Cc1cccc(Oc2ccccc2)c1 (centres undefined)
Second: O=C1CS(=O)CN1c1ccc(Oc2ccccc2)cc1 (centres undefined)
The inhibition of the first is higher: 0.0148% for the first, -2.68% for the second.

Compared with `CN(C)S(=O)(=O)c1ccc(N2CCCC2)c(C(=O)Nc2ccc(Br)cc2F)c1`, `O=C(Nc1ccc2c(c1)nc1n2CCCCC1)c1cc(S(=O)(=O)N2CCOCC2)ccc1Cl` is lower in inhibition: 0.123% for the first, -2.81% for the second.

Compared with `NS(=O)(=O)c1ccc(CCNC(=O)c2ccc(Cl)c(S(=O)(=O)N3CCCCCC3)c2)cc1`, `O=C(NCCCN1CCCC1=O)c1cccc(S(=O)(=O)NCc2ccccc2)c1` is lower in inhibition: -0.205% for the first, -2.23% for the second.

First: COc1ccc(-c2c(C)nn3c(N4CCC(C(=O)N5CCCCC5)CC4)cc(C)nc23)cc1OC
Second: CCN(CC)c1ccc(NC(=O)CCc2nnc3ccc(N4CCCCC4)nn23)c(C)c1
The inhibition of the first is higher: 0.851% for the first, 0.659% for the second.

Going from `Cn1c(=O)c2c(nc(N3CCOCC3)n2CCNC2=NCCC2)n(C)c1=O` to `Cc1sc2ncn(CC(=O)NCCN(C)C)c(=O)c2c1S(=O)(=O)N1CCC(C)CC1`, the inhibition falls from 0.616% to -1.98%.

First: Cc1cccc(NC(=O)CSc2nnc(CCNC(=O)OC(C)(C)C)o2)c1C
Second: Cc1cccc(NC(=O)c2ccc(OCC(=O)NCc3ccccc3)cc2)c1C
The inhibition of the first is higher: 0.572% for the first, 0.0994% for the second.

Compared with `CN(C)c1ccc(CNC2C3CC4CC(C3)CC2C4)cc1` (centres undefined), `CCC1([N+](=O)[O-])COC(c2ccc(C)cc2)OC1` (centres undefined) is higher in inhibition: -1.31% for the first, -0.14% for the second.

First: CC(C)NC(=O)COCc1cc(-c2ccc3c(c2)OCO3)on1
Second: CCOC(=O)c1nc(-c2ccc3c(c2)OCO3)[nH]c1C
The inhibition of the first is higher: 0.0991% for the first, -0.475% for the second.

Compared with `CCOCCCNC(=O)C(NC(=O)CNC(=O)c1ccccc1)c1ccc(OC)cc1` (centres undefined), `CCOc1ccc(N(CC(=O)Nc2cccc(OC)c2)S(C)(=O)=O)cc1` is higher in inhibition: -0.316% for the first, 0.31% for the second.

Going from `CCOc1ccc2sc(NS(=O)(=O)c3ccc(N)cc3)nc2c1` to `O=C(NNS(=O)(=O)c1ccc(F)cc1)c1cnccn1`, the inhibition rises from -2.52% to -2.25%.

First: CCN(C(=O)Cc1nc(N)n[nH]1)C1(C(=O)Nc2ccccc2)CCCCC1
Second: COc1ccccc1C(=O)Nc1ccc(OCC(=O)N2CCCCC2)cc1
The inhibition of the first is higher: -0.615% for the first, -1.71% for the second.

Compared with `O=C(/C=C/c1ccccc1[N+](=O)[O-])OCC(=O)N1CCCC1`, `Cc1c(C(=O)N2CCCC2)c(S(=O)(=O)NCC(C)c2ccccc2)c(C)n1C` (centres undefined) is lower in inhibition: -0.608% for the first, -2.4% for the second.

Compared with `CCOC(=O)N1CCN(S(=O)(=O)N2CCCC(C(=O)NCCCN3CCC(C)CC3)C2)CC1` (centres undefined), `O=C(C1CC(=O)N(C2CCCCC2)C1)N1CCN(c2ccccc2)CC1` (centres undefined) is lower in inhibition: -1.6% for the first, -3.07% for the second.

Compared with `Cc1ccccc1/[N+]([O-])=C/c1ccncc1`, `CN(C)S(=O)(=O)c1ccc(N/C=C(\[N+](=O)[O-])S(=O)(=O)c2ccccc2)cc1` is higher in inhibition: -1.06% for the first, 0.264% for the second.

Going from `COc1ccc(Cn2c(-c3ccc(Cl)cc3)c[n+]3ccccc23)cc1` to `COc1cc(C2C3C(=O)N(c4ccccc4)C(=O)C3ON2c2ccccc2)ccc1O` (centres undefined), the inhibition rises from -2.82% to -0.569%.

Compared with `CSCCNC(=O)c1ccc2nc(Cc3ccccc3F)oc2c1`, `COc1ccc(CCNC(=O)c2nnc(CS(=O)(=O)c3ccccc3)o2)cc1OC` is higher in inhibition: 0.068% for the first, 1.25% for the second.

Going from `CC1CN(C(=S)Nc2ccc(Br)cc2Cl)CC(C)O1` (centres undefined) to `Clc1cc(-c2ccc(/C=N/n3cnnc3)o2)ccc1Br`, the inhibition falls from 0.196% to -4.91%.

First: Cc1ccccc1CNC(=O)CCC(=O)N1Cc2ccccc2Oc2ncccc21
Second: Cc1ccc(CNC(=O)C(=O)c2cn(CC(=O)N3CCOCC3)c3ccccc23)cc1
The inhibition of the first is lower: -3.11% for the first, -0.774% for the second.

Compared with `Cc1cccc(-n2nc3c(c2NC(=O)c2cc4ccccc4o2)CS(=O)(=O)C3)c1`, `Cc1ccc(C(=O)NN(CCC#N)C2=NS(=O)(=O)c3ccccc32)cc1` is higher in inhibition: -2.7% for the first, -0.552% for the second.

First: O=c1c2ccccc2cnn1Cc1n[nH]c(=S)n1-c1ccccc1F
Second: C=CCN1C(=O)C(O)(CC(=O)c2ccccn2)c2ccccc21 (centres undefined)
The inhibition of the first is higher: 0.871% for the first, 0.0287% for the second.

Compared with `CCC(C)Sc1nc2c(cnn2-c2ccc(F)cc2)c(=O)[nH]1` (centres undefined), `CCN(CC)c1ccc(C(=O)c2cnc(/N=C/N(C)C)s2)cc1` is higher in inhibition: -0.979% for the first, -0.472% for the second.

Going from `O=C1NC(c2ccccc2)CCC1(Cl)Cl` (centres undefined) to `Cc1csc(SCC(=O)N(c2ccccc2)C(C)C)n1`, the inhibition falls from -0.102% to -2.45%.

Going from `COc1cccc2c(C)c(C(=O)O)[nH]c12` to `COC(=O)c1sc(C(F)(F)F)c(-c2ccccc2)c1S(=O)(=O)N(C)C`, the inhibition falls from -0.62% to -1.85%.

Going from `CCCCc1nnc(NC(=O)CSc2nc(N)cc(=O)[nH]2)s1` to `CCCCc1nnc(NC(=O)CSc2nc(C)cc(=O)[nH]2)s1`, the inhibition falls from 0.237% to -0.42%.

Going from `CC(C)c1cc(N=O)cc(C(C)C)c1O` to `CC(C)=CCCC1(C)C=Cc2c(ccc3c2[nH]c2cc(O)c(C)cc23)O1` (centres undefined), the inhibition rises from -0.56% to 0.0711%.

Going from `CCOCCCN(C)C1CCN(C(=O)c2oc3ccccc3c2NC(=O)Cc2cccc([N+](=O)[O-])c2)CC1` to `O=C(Cc1ccc(NC(=O)C2CCCN(C(=O)CCc3ccccc3)C2)cc1)Nc1ccc(C(=O)N2CCOCC2)cc1` (centres undefined), the inhibition falls from -0.742% to -1.16%.

Going from `CC(C)(C)NC(=O)CN(C(=O)c1csnn1)c1ccccc1-c1ccccc1` to `CCOc1ncccc1C(=O)N(CC)CC(=O)Nc1ccc(NC(C)=O)cc1`, the inhibition rises from -2.13% to -1.13%.

Compared with `CCCCn1c(N)c(N(CCOC)C(=O)c2oc3ccc(OC)cc3c2C)c(=O)[nH]c1=O`, `CCCn1c(N)c(N(CCOC)C(=O)C2CCCC2)c(=O)[nH]c1=O` is higher in inhibition: -1.98% for the first, -0.787% for the second.

First: COc1c(C)cc(C(=O)C2CCCN(S(=O)(=O)c3c(C)noc3C)C2)cc1C (centres undefined)
Second: CC1CCCN(S(=O)(=O)c2ccc(-c3ccc(=O)[nH]n3)o2)C1 (centres undefined)
The inhibition of the first is lower: -2.46% for the first, -2.4% for the second.

Going from `Cc1ccc(S(=O)(=O)N(CC(O)CN2C(=O)NC(C)(C)C2=O)c2cccc([N+](=O)[O-])c2)cc1` (centres undefined) to `CC(=O)CCS(=O)(=O)c1ccc(C)c(C)c1`, the inhibition rises from -1.82% to 0.503%.

Going from `Cc1cc(-c2csc(N)n2)c(C)n1-c1ccccc1` to `Cc1ccc2cc(C)c(N3CCC(C)CC3)nc2c1`, the inhibition rises from -2.46% to 1.11%.

Going from `CC(=O)c1ccc(NC(=O)C(C)OC(=O)c2ccc(NS(=O)(=O)c3ccc4[nH]c(=O)[nH]c4c3)cc2)cc1` (centres undefined) to `CCCOP(=O)(c1ccc(N(C)C)cc1)C(O)c1cc(OC)c(OC)c(OC)c1` (centres undefined), the inhibition falls from 1.56% to -2.28%.

First: CN1CCN(CC(O)COCc2ccc3c(c2)OCO3)CC1 (centres undefined)
Second: O=C(CCl)NNc1cccc(Cl)n1
The inhibition of the first is higher: 0.909% for the first, -0.466% for the second.

`CCCCCc1nnc(NC(=O)c2ccc(=O)n(C)n2)s1` was tested, and the inhibition was 176% (active).
